ChEMBL document CHEMBL6087468, “TKK130 is a 3-Hydroxy-Propanamidine (HPA) with Potent Antimalarial In Vivo Activity and a High Barrier to Resistance” (J Med Chem, 2025)

Tests used:
[1] = Unbound drug concentration in plasma (unknown origin) at 25 ng/ml measured after 24 hrs by standard equilibrium dialysis assay; assay type: ADME, cell-free
Summary of the method: (§1)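 Standard equilibrium dialysis (6 kDa regenerated cellulose membrane): donor plasma spiked at 25 ng/mL, acceptor 0.9% saline, 24 h at 37 °C. Acetonitrile precipitation of plasma, methanol added to acceptor; LC–MS/MS with calibration curves in each medium; fraction bound corrected for volume shift; triplicate; itraconazole reference.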

[2] = Cytotoxicity against human HeLa cells assessed as cell viability measured after 24 hrs by neutral red assay; assay type: toxicity, cell-based
Hemozoin = assay: Inhibition of beta-hematin formation assessed as formation of bis-pyridyl heme complex incubated for 4 to 5 hrs by Nonidet-40 based plate reader assay
Plasmodium falciparum [3] = assay: Antimalarial activity against chloroquine-sensitive Plasmodium falciparum 3D7 infected in erythrocytes measured after 3 days by HRP2-ELISA analysis; assay type: functional, organism-based; conditions: 3D7, Erythrocyte, 72 h
[4] = target: Voltage-gated inwardly rectifying potassium channel KCNH2 (Homo sapiens, UniProt Q12809); assay: Inhibition of hERG by fluorescence polarization assay; assay type: toxicity
Voltage-gated inwardly rectifying potassium channel KCNH2, sequence (Q12809 whole entry): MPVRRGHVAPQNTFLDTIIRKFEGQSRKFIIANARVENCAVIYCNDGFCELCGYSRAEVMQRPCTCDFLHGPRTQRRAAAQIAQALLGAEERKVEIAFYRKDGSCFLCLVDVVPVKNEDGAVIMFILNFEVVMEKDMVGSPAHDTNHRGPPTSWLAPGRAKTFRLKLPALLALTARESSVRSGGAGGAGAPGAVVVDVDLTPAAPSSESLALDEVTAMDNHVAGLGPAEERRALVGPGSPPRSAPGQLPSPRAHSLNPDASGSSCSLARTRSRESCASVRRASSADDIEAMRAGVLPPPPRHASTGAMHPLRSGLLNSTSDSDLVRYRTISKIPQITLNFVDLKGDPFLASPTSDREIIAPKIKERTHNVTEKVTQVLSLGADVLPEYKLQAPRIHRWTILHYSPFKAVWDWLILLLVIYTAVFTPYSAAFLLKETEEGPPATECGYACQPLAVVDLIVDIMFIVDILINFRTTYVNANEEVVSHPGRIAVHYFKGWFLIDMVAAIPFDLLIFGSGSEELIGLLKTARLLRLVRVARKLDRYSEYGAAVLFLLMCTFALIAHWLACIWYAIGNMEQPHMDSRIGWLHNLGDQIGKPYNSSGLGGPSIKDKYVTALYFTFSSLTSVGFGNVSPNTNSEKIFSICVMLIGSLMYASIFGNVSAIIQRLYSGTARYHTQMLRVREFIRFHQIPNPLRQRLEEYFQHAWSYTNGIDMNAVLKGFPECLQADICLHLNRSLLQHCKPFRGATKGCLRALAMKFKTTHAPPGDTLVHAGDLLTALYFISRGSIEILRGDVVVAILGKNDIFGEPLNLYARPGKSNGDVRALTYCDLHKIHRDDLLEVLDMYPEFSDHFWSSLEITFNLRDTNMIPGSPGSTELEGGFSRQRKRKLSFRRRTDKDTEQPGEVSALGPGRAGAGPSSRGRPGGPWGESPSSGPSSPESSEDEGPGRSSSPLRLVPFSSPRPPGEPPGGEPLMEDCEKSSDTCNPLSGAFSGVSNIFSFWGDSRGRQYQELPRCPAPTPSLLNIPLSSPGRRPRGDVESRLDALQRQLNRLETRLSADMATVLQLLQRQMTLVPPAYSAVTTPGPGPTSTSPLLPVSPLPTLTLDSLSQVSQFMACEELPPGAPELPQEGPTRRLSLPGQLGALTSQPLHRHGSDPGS

Plasmodium falciparum [5] = assay: Induction of resistance development in Plasmodium falciparum Dd2 Pol delta at 2 x 10^7 initial inoculum per flask by single-step selection assay; assay type: functional, organism-based
[6] = Tmax in mouse infected with Plasmodium berghei at 10 mg/kg, po; assay type: ADME, organism-based; conditions: in vivo
Summary of the method: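 Infected mice (n = 2 per dose) given a single oral dose of 3, 10 or 30 mg/kg; blood sampled as dried blood spots at 1, 4 and 24 h post-dose, diluted before LC–MS analysis against whole-blood dried-spot calibration (1.56–800 ng/mL) with QCs; tmax from concentration–time profiles.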

Plasmodium berghei [7] = assay: In vivo antiplasmodial activity against Plasmodium berghei infected mouse model assessed as parasitemia suppression in blood at 10 mg/kg, po treated 4 times measured at 96 hrs post infection by fluorescence-activated cell sorting (FACS) analysis; assay type: functional
Plasmodium berghei [8] = assay: In vivo antiplasmodial activity against Plasmodium berghei infected mouse model assessed as mean survival time at 50 mg/kg, po treated 4 times measured at 96 hrs post infection by fluorescence-activated cell sorting (FACS) analysis (reference value: 4 days); assay type: functional
[9] = Plasma stability at 37 °C measured as remaining drug at 2 hrs sampled in triplicate (concentration 25 ng/mL 2 (TKK130)); assay type: ADME, cell-free; conditions: human, at 25 ng/mL, read-out: Stability
Summary of the method: (§2)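 Fresh EDTA human plasma warmed to 37 °C, spiked to 25 ng/mL (0.5% methanol final), split into three fractions, shaken at 37 °C. Samples at 0, 2, 4, 6, 24, 48 h precipitated with ice-cold acetonitrile containing internal standard; LC–MS/MS. Recovery = analyte/IS area ratio relative to 0 h; triplicate.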

[10] = Plasma stability at 37 °C measured as remaining drug at 48 hrs sampled in triplicate (concentration 25 ng/mL 2 (TKK130)); assay type: ADME, cell-free; conditions: human, at 25 ng/mL, read-out: Stability; summary of the method: as §2
Plasmodium falciparum [11] = assay: Antimalarial activity against Plasmodium falciparum K1 infected in human erythrocytes assessed as inhibition of parasite growth measured after 48 hrs incubation by [3H]hypoxanthine incorporation assay; assay type: functional, organism-based; conditions: K1, Erythrocyte
[12] = Plasma protein binding in plasma (unknown origin) at 25 ng/ml measured after 24 hrs by dilution method; assay type: ADME, cell-free
Summary of the method: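 Equilibrium dialysis with donor plasma diluted 1:10 or 1:20 in 0.9% saline, spiked at 25 ng/mL, against 0.9% saline acceptor for 24 h at 37 °C. Concentrations by LC–MS/MS against diluted-plasma calibration curves; unbound fraction (acceptor/donor) back-calculated to undiluted plasma; triplicate; itraconazole reference.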

Plasmodium falciparum [13] = assay: Antimalarial activity against […] wild type Plasmodium falciparum NF54 assessed as inhibition of parasite growth incubated for 48 hrs by [3H]hypoxanthine incorporation assay; assay type: functional, organism-based
Plasmodium falciparum [14] = assay: Antimalarial activity against Plasmodium falciparum Dd2 GNF156 harboring Pfcarl-mutant infected in human erythrocytes assessed as inhibition of parasite growth measured after 72 hrs incubation by [3H]hypoxanthine incorporation assay; assay type: functional, organism-based; conditions: Dd2 GNF156, Erythrocyte
Summary of the method: (§3)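 Dd2 parent line, and mutants made from it by gene editing or drug selection. Growth inhibition measured by the 72 h [3H]hypoxanthine incorporation assay at Swiss TPH. Values are means of 2 independent biological replicates.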

Plasmodium falciparum [15] = assay: Antimalarial activity against chloroquine, sulfadoxine, and pyrimethamine-resistant Plasmodium falciparum Dd2 infected in erythrocytes measured after 3 days by HRP2-ELISA analysis; assay type: functional, organism-based; conditions: Dd2, Erythrocyte, 72 h
[16] = Plasma stability at 37 °C measured as remaining drug at 24 hrs sampled in triplicate (concentration 25 ng/mL 2 (TKK130)); assay type: ADME, cell-free; conditions: human, at 25 ng/mL, read-out: Stability; summary of the method: as §2
[17] = Plasma protein binding in plasma (unknown origin) at 25 ng/ml measured after 24 hrs by standard equilibrium dialysis assay; assay type: ADME, cell-free; conditions: read-out: PPB (converted); summary of the method: as §1
Plasmodium berghei [18] = assay: In vivo antiplasmodial activity against Plasmodium berghei infected mouse model assessed as mean survival time at 3 mg/kg, po treated 4 times measured at 96 hrs post infection by fluorescence-activated cell sorting (FACS) analysis (reference value: 4 days); assay type: functional
Plasmodium falciparum [19] = assay: Induction of resistance development in Plasmodium falciparum Dd2 Pol delta at 2 x 10^9 initial inoculum per flask at 9 nM measured 60 days of recovery time by single-step selection assay; assay type: functional, organism-based; conditions: time 60.0 day
Plasmodium falciparum [20] = assay: Antimalarial activity against chloroquine, sulfadoxine, and pyrimethamine-resistant Plasmodium falciparum Dd2 infected in erythrocyte assessed as reduction in number of viable parasites at 10 times IC50 concentration treated for 24 hrs followed by allowed to recover in drug-free medium for 28 days by HRP2-ELISA analysis; assay type: functional, organism-based
Plasmodium knowlesi = assay: Antiplasmodial activity against Plasmodium Knowlesi inhibition of parasite growth measured after 48 hrs incubation by Sybr-green assay; assay type: functional, organism-based
Plasmodium berghei [21] = assay: In vivo antiplasmodial activity against Plasmodium berghei infected mouse model assessed as curation rate at 30 mg/kg, po treated 4 times measured at 96 hrs post infection by fluorescence-activated cell sorting (FACS) analysis; assay type: functional
[22] = Plasma stability at 37 °C measured as remaining drug at 6 hrs sampled in triplicate (concentration 25 ng/mL 2 (TKK130)); assay type: ADME, cell-free; conditions: human, at 25 ng/mL, read-out: Stability; summary of the method: as §2
Plasmodium berghei [23] = assay: In vivo antiplasmodial activity against Plasmodium berghei infected mouse model assessed as mean survival time at 30 mg/kg, po treated 4 times measured at 96 hrs post infection by fluorescence-activated cell sorting (FACS) analysis (reference value: 4 days); assay type: functional
Plasmodium falciparum [24] = assay: Antimalarial activity against Plasmodium falciparum Dd2 MMV183 harboring PfACoAS-mutant infected in human erythrocytes assessed as inhibition of parasite growth measured after 72 hrs incubation by [3H]hypoxanthine incorporation assay; assay type: functional, organism-based; conditions: Dd2 MMV183, Erythrocyte; summary of the method: as §3
Plasmodium falciparum [25] = assay: Antimalarial activity against Plasmodium falciparum Dd2 DDD107498 harboring PfeEF2 mutant infected in human erythrocytes assessed as inhibition of parasite growth measured after 72 hrs incubation by [3H]hypoxanthine incorporation assay; assay type: functional, organism-based; conditions: Dd2 DDD107498, Erythrocyte; summary of the method: as §3
[26] = AUC (0 to t) in mouse infected with Plasmodium berghei at 30 mg/kg, po; assay type: ADME, organism-based; conditions: in vivo
Summary of the method: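 Single oral dose to P. berghei-infected mice, 2 mice per dose group. Blood sampled at 1, 4 and 24 h post-dose as dried blood spots, plus a blank "0 h" reading. Spots diluted 1:5 (3, 10 mg/kg) or 1:10 (30 mg/kg), then quantified by LC–MS/MS against a whole-blood calibration of 1.56–800 ng/mL with QCs at three levels.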

## Cl.N=C(CC(O)c1cc2c(F)cc(F)cc2c2cc(C(F)(F)F)ccc12)Nc1ccc(F)cc1 (stereo not drawn)
[1]
  Cp(f): 0.2%
[2]
  IC50 at 24 h: 89300 nM
Hemozoin
  IC50: 9400 nM
Plasmodium falciparum [3]
  IC50: 2 nM
[4]
  IC50: 300 nM
Plasmodium falciparum [5]
  Activity: Active; No Resistant Parasites Generated
[6]
  Tmax: 4 h
Plasmodium berghei [7]
  Activity: 99.9%
Plasmodium berghei [8]
  MSD: 30 days
[9]
  remaining at 2 h, 25 ng/mL: 90.2%
[10]
  remaining at 48 h, 25 ng/mL: 59.4%
Plasmodium falciparum [11]
  IC50: 3 nM
[12]
  fraction unbound at 24 h, 25 ng/ml: 0.004
Plasmodium falciparum [13]
  IC50: 11 nM
Plasmodium falciparum [14]
  IC50: 7 nM
Plasmodium falciparum [15]
  IC50: 3 nM
[16]
  remaining at 24 h, 25 ng/mL: 76.4%
[17]
  fraction unbound at 24 h, 25 ng/ml: < 0.002
Plasmodium berghei [18]
  MSD: 20 days
Plasmodium falciparum [19]
  Activity: Active; No Subsequent Parasite Growth Observed
Plasmodium falciparum [20]
  Activity: Active; Compound Exhibited Fast-Acting Than Dihydroartemisinin
Plasmodium knowlesi
  IC50: 1 nM
Plasmodium berghei [21]
  Activity: 100%
[22]
  remaining at 6 h, 25 ng/mL: 91.9%
Plasmodium berghei [23]
  MSD: 30 days
Plasmodium falciparum [24]
  IC50: 13 nM
Plasmodium falciparum [25]
  IC50: 16 nM
[26]
  AUC(0-t): 40900 ng·h/mL
